Laboratory results published in ChEMBL document CHEMBL4354843, “Structure-Based Design of a Potent and Selective Covalent Inhibitor for SRC Kinase That Targets a P-Loop Cysteine” (J Med Chem, 2020).

Columns and labels:
[1] = biological target: Tyrosine-protein kinase receptor TYRO3 (Homo sapiens) (UniProt Q06418); assay: Binding affinity to wild-type human partial length TYRO3 (S497 to T814 residues) expressed in bacterial expression system assessed as residual binding level at 1 uM by Kinomescan method relative to control
[2] = biological target: Cyclin-dependent kinase 2 (Homo sapiens) (UniProt P24941); assay: Binding affinity to wild-type human full length CDK2 (M1 to L298 residues) expressed in bacterial expression system assessed as residual binding level at 1 uM by Kinomescan method relative to control
In short: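 Active-site-directed KinomeScan competition binding panel covering 468 kinases, compound tested at 1 μM. Each readout is the kinase signal remaining with compound, expressed as a percentage of the DMSO control. […]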

[3] = biological target: Cyclin-dependent kinase-like 5 (Homo sapiens) (UniProt O76039); assay: Binding affinity to wild-type human partial length CDKL5 (M1 to S337 residues) expressed in mammalian expression system assessed as residual binding level at 1 uM by Kinomescan method relative to control
[4] = biological target: Tyrosine-protein kinase JAK1 (Homo sapiens) (UniProt P23458); assay: Binding affinity to wild-type human partial length JAK1 JH2 pseudokinase domain (R537 to D855 residues) expressed in mammalian expression system assessed as residual binding level at 1 uM by Kinomescan method relative to control
[5] = tested on: ALK tyrosine kinase receptor (Homo sapiens), Q9UM73 [C1156Y]; assay: Binding affinity to wild-type human partial length ALK C1156Y mutant (I1088 to E1409 residues) expressed in mammalian expression system assessed as residual binding level at 1 uM by Kinomescan method relative to control
[6] = biological target: 5'-AMP-activated protein kinase catalytic subunit alpha-2 (Homo sapiens) (UniProt P54646); assay: Binding affinity to wild-type human partial length AMPK alpha2 (M1 to E306 residues) expressed in bacterial expression system assessed as residual binding level at 1 uM by Kinomescan method relative to control
[7] = biological target: Serine/threonine-protein kinase pim-1 (Homo sapiens) (UniProt P11309); assay: Binding affinity to wild-type human partial length PIM1 (A15 to K313 residues) expressed in bacterial expression system assessed as residual binding level at 1 uM by Kinomescan method relative to control
[8] = biological target: Serine/threonine-protein kinase RIO2 (Homo sapiens) (UniProt Q9BVS4); assay: Binding affinity to wild-type human partial length RIOK2 (M1 to D313 residues) expressed in mammalian expression system assessed as residual binding level at 1 uM by Kinomescan method relative to control
[9] = tested on: Fibroblast growth factor receptor 3 (Homo sapiens), P22607 [G697C]; assay: Binding affinity to human partial length FGFR3 G697C mutant (R442 to S771 residues) expressed in bacterial expression system assessed as residual binding level at 1 uM by Kinomescan method relative to control
In short: (§1)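 KinomeScan active site-directed competition binding panel (468 kinases), compound tested at 1 μM. Result expressed as remaining kinase signal versus DMSO control (percent of control).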

[10] = biological target: Serine/threonine-protein kinase Nek9 (Homo sapiens) (UniProt Q8TD19); assay: Binding affinity to wild-type human partial length NEK9 (P32 to R328 residues) expressed in bacterial expression system assessed as residual binding level at 1 uM by Kinomescan method relative to control
HCC827 = assay: Antiproliferative activity against human HCC827 cells assessed as reduction in cell viability incubated for 72 hrs by cell-titer glo assay; settings: HCC827, 72 h
[11] = tested on: Tyrosine-protein kinase ABL1 (Homo sapiens), P00519 [F317L]; assay: Binding affinity to human phosphorylated ABL1 F317L mutant (S229 to K512 residues) expressed in mammalian expression system assessed as residual binding level at 1 uM by Kinomescan method relative to control; in short: as §1
[12] = biological target: Serine/threonine-protein kinase MARK1 (Homo sapiens) (UniProt Q9P0L2); assay: Binding affinity to wild-type human partial length MARK1 (Q30 to T341 residues) expressed in bacterial expression system assessed as residual binding level at 1 uM by Kinomescan method relative to control
In short: (§2)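 Active-site-directed competition binding panel of 468 kinases (KinomeScan), compound at 1 μM. The read-out is kinase remaining bound, given as a percentage of the DMSO control. […]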

[13] = biological target: Ribosomal protein S6 kinase alpha-6 (Homo sapiens) (UniProt Q9UK32); assay: Binding affinity to wild-type human partial length N- terminal RSK4 kinase domain 1 (M1 to E397 residues) expressed in mammalian expression system assessed as residual binding level at 1 uM by Kinomescan method relative to control; in short: as §2
[14] = biological target: Focal adhesion kinase 1 (Homo sapiens) (UniProt Q05397); assay: Binding affinity to wild-type human partial length FAK (D402 to R696 residues) expressed in bacterial expression system assessed as residual binding level at 1 uM by Kinomescan method relative to control
[15] = tested on: Receptor-type tyrosine-protein kinase FLT3 (Homo sapiens), P36888 [D835H]; assay: Binding affinity to human partial length FLT3 D835H mutant (V592 to Y969 residues) expressed in bacterial expression system assessed as residual binding level at 1 uM by Kinomescan method relative to control; in short: as §1
[16] = biological target: Ephrin type-A receptor 5 (Homo sapiens) (UniProt P54756); assay: Binding affinity to wild-type human partial length EPHA5 (T627 to V930 residues) expressed in bacterial expression system assessed as residual binding level at 1 uM by Kinomescan method relative to control; in short: as §2
[17] = tested on: Phosphatidylinositol 4,5-bisphosphate 3-kinase catalytic subunit alpha isoform (Homo sapiens), P42336 [H1047Y]; assay: Binding affinity to human partial length PIK3CA H1047Y mutant (R108 to N1068 residues) expressed in mammalian expression system assessed as residual binding level at 1 uM by Kinomescan method relative to control; in short: as §1
[18] = biological target: Serine/threonine-protein kinase Nek2 (Homo sapiens) (UniProt P51955); assay: Binding affinity to wild-type human partial length NEK2 (M1 to K309 residues) expressed in bacterial expression system assessed as residual binding level at 1 uM by Kinomescan method relative to control
[19] = biological target: NUAK family SNF1-like kinase 2 (Homo sapiens) (UniProt Q9H093); assay: Binding affinity to wild-type human partial length SNARK (P22 to A333 residues) expressed in mammalian expression system assessed as residual binding level at 1 uM by Kinomescan method relative to control
[20] = biological target: Misshapen-like kinase 1 (Homo sapiens) (UniProt Q8N4C8); assay: Binding affinity to wild-type human partial length MINK (M1 to K312 residues) expressed in mammalian expression system assessed as residual binding level at 1 uM by Kinomescan method relative to control; in short: as §2
[21] = tested on: Receptor-type tyrosine-protein kinase FLT3 (Homo sapiens), P36888 [UNDEFINED MUTATION]; assay: Binding affinity to human partial length FLT3 ITD mutant expressed in bacterial expression system assessed as residual binding level at 1 uM by Kinomescan method relative to control; in short: as §1

SMILES: C=CC(=O)Nc1ccccc1Nc1nc(Nc2ccc(N3CCN(C)CC3)cc2)ncc1C(=O)Nc1c(C)cccc1Cl
- Activity [1]: 89%
- Activity [2]: 100%
- Activity [3]: 100%
- Activity [4]: 100%
- Activity [5]: 99%
- Activity [6]: 100%
- Activity [7]: 100%
- Activity [8]: 100%
- Activity [9]: 100%
- Activity [10]: 100%
- IC50 (HCC827): 500 nM
- Activity [11]: 1.3%
- Activity [12]: 99%
- Activity [13]: 77%
- Activity [14]: 100%
- Activity [15]: 95%
- Activity [16]: 78%
- Activity [17]: 100%
- Activity [18]: 100%
- Activity [19]: 100%
- Activity [20]: 81%
- Activity [21]: 100%
